Assay results published in ChEMBL document CHEMBL1153852, “Steroidal lactones as inhibitors of 17beta-hydroxysteroid dehydrogenase type 5: chemical synthesis, enzyme inhibitory activity, and assessment of estrogenic and androgenic activities” (Eur J Med Chem, 2009).
Calls of active or inactive are those of the source. The rule behind the calls is not given here.

Columns and labels:
[1] = biological target: T1, Aldo-keto reductase family 1 member C3 (Homo sapiens) (UniProt P42330); test: Inhibition of human 17beta-HSD5 expressed in HEK293 cells assessed as enzyme-mediated transformation of [14C]-4-androstene-3,17-dione in to [14C]-testosterone at 3 uM after 18 hrs; type: cell-based
T1 sequence (whole entry): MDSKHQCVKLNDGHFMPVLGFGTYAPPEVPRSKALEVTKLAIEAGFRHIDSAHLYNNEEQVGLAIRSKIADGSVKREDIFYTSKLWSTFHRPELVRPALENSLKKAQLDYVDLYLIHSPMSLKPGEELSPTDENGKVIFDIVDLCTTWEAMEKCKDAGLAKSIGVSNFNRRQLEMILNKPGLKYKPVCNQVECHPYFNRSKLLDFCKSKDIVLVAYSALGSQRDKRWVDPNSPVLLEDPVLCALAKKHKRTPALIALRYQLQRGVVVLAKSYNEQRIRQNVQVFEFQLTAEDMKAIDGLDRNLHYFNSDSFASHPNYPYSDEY
How it was run: (§1)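 Intact HEK-293 cells stably over-expressing human 17β-HSD5, in freshly changed culture medium. [14C]-4-androstene-3,17-dione is added at 100 nM with inhibitor from an ethanolic solution; controls get ethanol only. After 18 h the conversion to [14C]-T is measured.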

[2] = biological target: T2, Aldo-keto reductase family 1 member C3 (Homo sapiens, UniProt P42330); test: Inhibition of human 17beta-HSD5 expressed in HEK293 cells assessed as enzyme-mediated transformation of [14C]-4-androstene-3,17-dione in to [14C]-testosterone after 18 hrs; type: cell-based
T2 sequence (P42330 whole entry): T1 sequence (whole entry)
How it was run: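 Intact HEK-293 cells stably over-expressing human 17β-HSD5, in fresh culture medium. [14C]-4-androstene-3,17-dione 0.1 μM with inhibitor added in ethanol (ethanol alone as control), 18 h.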

ZR-75-1 [3] = test: Estrogenic activity in human ZR-75-1 cells expressing estrogen receptor assessed as estrogen-induced cell proliferation at 1 uM after 9 days relative to estrogen; type: functional
How it was run: (§2)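 ZR-75-1 cells are resuspended in phenol red-free RPMI 1640 with 5% dextran-charcoal-treated FBS and seeded at 10,000 cells/well. After 3 days of adhesion, lactones from ethanol stocks are added alone or with E2 (0.1 nM). Cells grow 9 days at 37 °C in 5% CO2, with medium changed every 2–3 days. DNA is measured by DABA fluorescence; E2-induced growth is set to 100%.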

Mus musculus [4] = species on record: Mus musculus; test: Androgenic activity in mouse SC115 cells expressing androgen receptor assessed as DHT-induced cell proliferation at 1 uM after 10 days relative to DHT; type: functional, cell-based
How it was run: (§3)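 SC115 Shionogi clone selected for DHT sensitivity, in MEM with 2% dextran-charcoal-treated FCS, seeded at 20,000 cells/well. After 24 h the medium is renewed and lactones added at 0.1 and 1, without DHT. Final ethanol is 0.01%. Cells are grown 10 days at 37 °C in 5% CO2, with medium changed every 3–4 days. DNA is measured by DABA fluorescence; DHT-stimulated growth is set to 100%.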

[5] = biological target: T1, Aldo-keto reductase family 1 member C3 (Homo sapiens); test: Inhibition of human 17beta-HSD5 expressed in HEK293 cells assessed as enzyme-mediated transformation of [14C]-4-androstene-3,17-dione in to [14C]-testosterone at 0.3 uM after 18 hrs; type: cell-based; how it was run: as §1
ZR-75-1 [6] = test: Antiestrogenic activity in human ZR-75-1 cells expressing estrogen receptor assessed as inhibition of estrogen-induced cell proliferation at 1 uM after 9 days relative to estrogen; type: functional, cell-based; how it was run: as §2
Mus musculus [7] = species on record: Mus musculus; test: Androgenic activity in mouse SC115 cells expressing androgen receptor assessed as DHT-induced cell proliferation at 0.1 uM after 10 days relative to DHT; type: functional, cell-based; how it was run: as §3
ZR-75-1 [8] = test: Antiestrogenic activity in human ZR-75-1 cells expressing estrogen receptor assessed as inhibition of estrogen-induced cell proliferation at 0.03 uM after 9 days relative to estrogen; type: functional, cell-based; how it was run: as §2
[9] = biological target: T3, Androgen receptor (Rattus norvegicus) (UniProt P15207); test: Binding affinity to rat ventral prostate androgen receptor at 0.1 uM; type: tissue-based; conditions: Prostate gland
T3 sequence (whole entry): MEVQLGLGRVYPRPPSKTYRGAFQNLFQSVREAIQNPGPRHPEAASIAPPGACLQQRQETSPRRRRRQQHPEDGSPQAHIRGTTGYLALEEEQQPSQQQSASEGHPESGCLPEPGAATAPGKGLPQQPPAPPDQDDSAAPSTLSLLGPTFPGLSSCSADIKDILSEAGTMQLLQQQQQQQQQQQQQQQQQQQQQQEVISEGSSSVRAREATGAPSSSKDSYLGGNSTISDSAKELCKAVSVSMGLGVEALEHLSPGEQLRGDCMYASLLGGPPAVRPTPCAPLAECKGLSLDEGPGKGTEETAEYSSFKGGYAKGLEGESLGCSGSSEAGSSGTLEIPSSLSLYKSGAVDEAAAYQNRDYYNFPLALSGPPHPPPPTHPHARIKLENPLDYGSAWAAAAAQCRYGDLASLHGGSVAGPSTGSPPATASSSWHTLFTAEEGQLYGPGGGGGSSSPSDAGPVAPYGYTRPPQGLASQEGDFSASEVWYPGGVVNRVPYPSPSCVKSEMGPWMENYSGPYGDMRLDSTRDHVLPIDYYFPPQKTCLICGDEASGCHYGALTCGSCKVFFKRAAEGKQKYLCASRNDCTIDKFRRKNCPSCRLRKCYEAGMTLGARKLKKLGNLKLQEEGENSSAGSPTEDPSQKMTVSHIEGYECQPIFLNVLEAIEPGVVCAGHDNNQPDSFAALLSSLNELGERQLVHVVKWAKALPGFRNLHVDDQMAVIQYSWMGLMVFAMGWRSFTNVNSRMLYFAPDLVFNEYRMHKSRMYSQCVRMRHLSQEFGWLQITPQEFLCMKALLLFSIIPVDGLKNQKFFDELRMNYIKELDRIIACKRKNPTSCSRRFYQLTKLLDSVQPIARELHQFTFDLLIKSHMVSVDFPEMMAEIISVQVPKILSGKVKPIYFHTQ

Row | Activity [9] [%] | SMILES | inhibition [1] [%] | IC50 [2] [nM] | Activity (ZR-75-1 [3]) [%] | Activity (Mus musculus [4]) | inhibition [5] [%] | Activity (ZR-75-1 [6]) | Activity (Mus musculus [7]) | Activity (ZR-75-1 [8])
1 | – | CC1(C)CC[C@@]2(CC[C@H]3[C@@H]4CCc5ccccc5[C@H]4CC[C@@]32C)OC1=O | 95 | 2.9 | 50 | inactive | 94 | inactive | inactive | inactive
2 | 0 | CC1(C)CC[C@@]2(CC[C@H]3[C@@H]4CCc5cc(O)ccc5[C@H]4CC[C@@]32C)OC1=O | 94 | 28 | 30 | inactive | 86 | Active | inactive | inactive
